proCasp3 act – activators of human procaspase-3 D3A mutant, primary screen, biochemical, absorbance, PC-3 D3A mutant, single concentration | recombinant procaspase-3 D3A, Ac-DEVD-pNA absorbance 405 nm | 330,000 tested, 0.11% active | Caspase-3 (Homo sapiens), P42574 | activation, % at 8.5 µM;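 active = activation above the mean of all tested compounds plus 3 SD, cut at about 21% in these data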;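 note: 0% = DMSO alone and 100% = DMSO wells spiked with extra 5 µM PC-3 D3A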
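Assay system: Autoprocessing-dead procaspase-3 D3A mutant enzyme; also added: Ac-DEVD-pNA; doses: one concentration, 8.5 µM nominal, 0.8% DMSO; times: 1 h compound preincubation, 2 h substrate hydrolysis at 25 °C; technique: 405 nm absorbance of p-nitroaniline, reads at 0 and 120 min; measure: % activation between DMSO and enzyme-spiked controls; repeats: single replicate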
proCasp7 act – procaspase-7 activators, primary screen, counter-screen for procaspase-3 activator project, biochemical, absorbance, HTS, human; recombinant procaspase-7, Ac-DEVD-pNA absorbance 405 nm; D23A/D198A/D206A triple mutant, cannot self-cleave; scale: DMSO 0, 5 µM enzyme 100; activation, % at 8.5 µM; 330,000 tested, 0.093% active;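 active = percent activation above the screen-wide mean plus 3 SD, cut at about 25% in these data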
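Material: Procaspase-7 triple mutant (PC-7 D3A) | Quantity: 2 µM procaspase-7 mutant as dispensed | Reagent: DEVD-pNA substrate | Times: 1 h preincubation, 2 h reaction | Technique: 405 nm absorbance of p-nitroaniline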
LYPLA2 inh – LYPLA2 inhibitors, primary screen, counter-screen for PME1 inhibitor project, biochemical, fluorescence polarization, FP-Rh probe ABPP; Acyl-protein thioesterase 2 (Homo sapiens), O95372; recombinant LYPLA2; inhibition, % at 5.9 µM; 320,000 tested, 0.38% active;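 active = inhibition above the screen-wide mean plus 3 SD, limit set per campaign, cut at about 26% in these data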;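 note: 0% = LYPLA2 with DMSO and 100% = wells lacking LYPLA2 enzyme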
Target sequence (O95372 whole entry, looked up): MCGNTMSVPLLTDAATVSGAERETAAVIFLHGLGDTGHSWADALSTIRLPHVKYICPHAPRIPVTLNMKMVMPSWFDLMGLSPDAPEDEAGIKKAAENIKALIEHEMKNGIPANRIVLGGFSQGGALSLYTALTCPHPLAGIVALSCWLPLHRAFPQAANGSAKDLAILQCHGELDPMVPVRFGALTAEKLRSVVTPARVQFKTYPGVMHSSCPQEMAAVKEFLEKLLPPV
PREPL inh – PREPL enzyme inhibitors, primary screen, biochemical, fluorescence polarization; recombinant PREPL, fluorescence polarization activity-based probe; inhibition, % at 5.96 µM; Prolyl endopeptidase-like (Homo sapiens), Q4J6C6; 320,000 tested, 0.68% active; in the data active = inhibition above about 43%;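 note: 0% = enzyme with DMSO and 100% = wells lacking enzyme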
LYPLA1 counter – LYPLA1 inhibitors, primary screen, counter-screen for PME1 inhibitor project, biochemical, fluorescence polarization, FP-Rh probe ABPP | Acyl-protein thioesterase 1 (Homo sapiens), O75608 | recombinant LYPLA1 | inhibition, % at 5.9 µM | 320,000 tested, 0.16% active | AID 2174, 2009;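 active = inhibition above the mean of all tested compounds plus 3 SD, set per campaign, cut at about 14% in these data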;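 note: inhibitors block serine hydrolase probe labeling of LYPLA1 so polarization falls; 0% = enzyme with DMSO and 100% = wells lacking LYPLA1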
Target sequence (O75608 whole entry, looked up): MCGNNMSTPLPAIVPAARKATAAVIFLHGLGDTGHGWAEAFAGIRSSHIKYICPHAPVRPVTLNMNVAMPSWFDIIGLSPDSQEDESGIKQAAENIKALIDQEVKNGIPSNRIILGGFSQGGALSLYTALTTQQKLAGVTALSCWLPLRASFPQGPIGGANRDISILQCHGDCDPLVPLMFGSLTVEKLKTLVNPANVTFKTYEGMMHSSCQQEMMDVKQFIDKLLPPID
procasp7 triplic – procaspase-7 activators, counter-screen for procaspase-3 activator project, biochemical, absorbance, triplicate, human | recombinant procaspase-7, Ac-DEVD-pNA absorbance; asp23/198/206-to-Ala mutant, cannot self-cleave | activation, % at 8.5 µM | 210 tested, under 10 active | shares compounds with proCasp3 act;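 active = mean activation above a set limit taken from an earlier procaspase-7 screen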;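 note: 0% = DMSO wells and 100% = DMSO plus 5 µM procaspase-7 enzyme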
proCasp3 confirm – activators of human procaspase-3 D3A mutant, confirmation, biochemical, absorbance, PC-3 D3A mutant, triplicate | shares compounds with proCasp3 act | recombinant PC-3 D3A, Ac-DEVD-pNA absorbance 405 nm; 100% is higher-enzyme control | activation, % at 8.5 µM | 210 tested, 10% active | AID 488954, 2010;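 active = mean activation above a set limit carried over from the earlier primary screen, cut at about 22% in these data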
Active calls of the source: *; x = no result given. Sampled rows, rich in hits. Any-hit rate of the full collection: about 1%.

SMILES | proCasp3 act | proCasp7 act | LYPLA2 inh | PREPL inh | LYPLA1 counter | procasp7 triplic | proCasp3 confirm
COCCNc1ncnc2c1cnn2Cc1ccccc1Cl | 22.7* | 1.1 | 1.9 | 4.4 | 1.3 | 2.2 | 1.4
CCC(=O)Nc1c(S(=O)(=O)c2ccc(C)cc2)c2nc3ccccc3nc2n1C(C)c1ccccc1 (stereo not given) | 26.3* | 6.5 | -4.5 | 10.8 | -5.8 | -22.4 | -13.7
O=C(/C=C1\NC2(CCCC2)Cc2ccccc21)C(=O)N/N=C/c1ccccc1O | 24.4* | -0.3 | -25.9 | 4.6 | -19.9 | 23.8 | 32.1*
O=C(NCc1ccccc1)C1=C[C@@H](c2coc3ccccc3c2=O)C[C@@H](OCc2ccc(CO)cc2)O1 | 5.4 | 3.3 | -0.3 | 17.4 | -0.3 | x | x
CCCC(=O)N(Cc1cc(=O)[nH]c2ccccc12)c1ccccc1 | 74.5* | 7.1 | 2.7 | 0.4 | -2.0 | 3.3 | 5.1
COc1ccc(-n2c(CCc3ccccc3)nnc2SCC(=O)NCc2ccccc2)cc1 | 59.2* | -4.2 | -10.3 | 7.1 | -2.8 | -0.1 | 3.8
CCC(=O)c1ccc(OCC(=O)c2ccc3c(c2)NC(=O)CO3)cc1 | 23.3* | 4.3 | 12.2 | -0.4 | -1.7 | 4.1 | 3.5
c1ccc(C2=NN(c3ccccc3)C(c3ccco3)C2)cc1 (stereo not given) | 26.2* | 23.9 | 10.8 | 23.3 | 3.9 | -20.2 | -15.2
COc1ccc(Cl)cc1NC(=O)CSc1nc(NS(=O)(=O)c2ccc(C)cc2)cc(=O)[nH]1 | -4.7 | -15.2 | -0.7 | -11.4 | -1.1 | x | x
O=C(NC(=S)NCc1ccc(Cl)cc1)c1ccco1 | -1.3 | 0.7 | x | 8.5 | x | x | x
CCOc1cccc2sc(N(CCCN(C)C)C(=O)c3ccc(S(=O)(=O)N4CCCCCC4)cc3)nc12 | 1.2 | 2.7 | 3.6 | -9.7 | -0.1 | x | x
CN1/C(=C/C(=O)c2ccc(Cl)cc2)Sc2cc3c(cc21)OCO3 | 40.0* | 11.3 | 5.2 | 17.6 | -1.6 | -13.4 | 1.9
O=C(N/N=C\c1c(O)ccc2ccccc12)c1ccc(O)cc1 | 21.4* | 3.4 | -26.4 | 12.5 | -15.3 | -13.5 | -15.1
Cc1cc(N/N=C/c2ccc(N(C)C)cc2)c2ccccc2n1 | 28.1* | 23.8 | 0.9 | -3.8 | 1.3 | -4.4 | -5.5
N=c1c(S(=O)(=O)c2ccccc2)cc2c(=O)n3ccccc3nc2n1C1CCCC1 | 30.1* | -17.0 | -1.2 | 0.0 | -3.3 | -22.0 | -14.1
O=C(Cc1ccccc1)N1CCCC(c2nc(-c3ccc(S(=O)(=O)N4CCCC4)cc3)no2)C1 (stereo not given) | -2.0 | 6.2 | 10.0 | 0.3 | 3.1 | x | x
CCOc1cccc(CNc2ccc(O)cc2)c1OCc1ccc(Cl)cc1 | -8.3 | -4.4 | 5.3 | 24.4 | -1.2 | x | x
O=C(c1ccc(Cl)cc1Cl)N1CCSCC1 | 2.2 | 6.4 | -2.7 | 5.5 | 2.3 | x | x
C[C@H](C(=O)O)c1n[nH]c(=O)c2ccccc12 | 1.1 | -10.9 | 7.3 | 11.3 | 0.8 | x | x
O=C(Cc1csc(-c2ccc(F)cc2)n1)Nc1cccc(S(=O)(=O)NC2=NCCC2)c1 | 3.0 | -13.0 | 9.8 | 8.3 | -2.1 | x | x
COc1ccc(CC(=O)OCC(=O)c2ccc(OC)c(OC)c2)cc1 | 1.3 | -6.2 | 9.3 | 3.9 | 0.6 | x | x
CC(=O)Oc1ccc(-c2cc3c(OC(C)=O)cc(OC(C)=O)cc3oc2=O)cc1 | 51.7* | 8.9 | 4.1 | 6.3 | -1.1 | -20.5 | -14.4
CC(=O)c1c(C)[nH]c(C(=O)OCC(=O)N2c3ccccc3NC(=O)C2(C)C)c1C | 29.9* | 23.5 | -3.7 | -4.6 | -2.4 | 1.2 | 5.1

Screening results as filed in PubChem.
